Bioassay records (PubChem)
MC4R barr agon: human MC4R agonism via beta-arrestin; AID 540308; U2OS MC4R beta-arrestin complementation, luminescence; percent of melanotan II response, DMSO zero; activation, % at 8.9 µM; hit rate 0.98% among 360,000; P32245;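 active means activation above a per-plate cutoff, the mean activation of sample wells on that plate plus 3 SD, cut at about 8% in these data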
MC4R antag cAMP: antagonists of human melanocortin 4 receptor (MC4R) | MC4R-expressing cells, MTII-stimulated cAMP, LANCE TR-FRET | hit rate 0.48% among 360,000 | inhibition, % at 6.5 µM | AID 540295;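 active means inhibition above its plate's cutoff, the mean of tested wells on that plate plus 3 SD, cut at about 29% in these data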;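 further: 0% = Melanotan II alone and 100% = Melanotan II plus saturating MCL0020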
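Assay system: human MC4R-expressing U2OS cells; reagent: Melanotan II stimulation of cells; dosing: 6.5 µM single dose; timing: compound 30 min, challenge 1 h, detection 1 h; signal: TR-FRET cAMP assay; replicates: one well per compound, no replicates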
Beta2AR agonist: agonists of human beta-2 adrenergic receptor inducing internalization; P07550; response, % (concentration not given with the values); hit rate 0.43% among 340,000; Am2.2-beta2AR cells, FAP receptor internalization, flow cytometry; AID 504454;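 active means response above a set limit, near 3 SD of response in nonfluorescent compounds, cut at about 42% in these data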
PfGluPho inh: PfG6PD (Plasmodium falciparum) enzyme inhibition; PfGluPho enzyme, NADPH resazurin-diaphorase fluorescence; inhibition, % at 20 µM; hit rate 0.78% among 350,000; AID 504690;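 active means inhibition reaching at least a set limit at 20 µM in the primary screen, cut at about 59% in these data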;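 further: 0% = DMSO wells with substrate and 100% = DMSO wells lacking glucose-6-phosphate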
ABHD5 PLIN5 PPI: blocks binding of human ABHD5 to perilipin-5; Split G. princeps luciferase complementation, luminescence, 4 h; inhibition, % at 4 µM; hit rate 0.78% among 360,000; AID 602281;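 active means inhibition above the mean inhibition across every tested compound plus 3 SD, cut at about 22% in these data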;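 further: 0% = DMSO only wells and the 100% control is not disclosed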
Target sequence (Q00G26 whole entry, looked up): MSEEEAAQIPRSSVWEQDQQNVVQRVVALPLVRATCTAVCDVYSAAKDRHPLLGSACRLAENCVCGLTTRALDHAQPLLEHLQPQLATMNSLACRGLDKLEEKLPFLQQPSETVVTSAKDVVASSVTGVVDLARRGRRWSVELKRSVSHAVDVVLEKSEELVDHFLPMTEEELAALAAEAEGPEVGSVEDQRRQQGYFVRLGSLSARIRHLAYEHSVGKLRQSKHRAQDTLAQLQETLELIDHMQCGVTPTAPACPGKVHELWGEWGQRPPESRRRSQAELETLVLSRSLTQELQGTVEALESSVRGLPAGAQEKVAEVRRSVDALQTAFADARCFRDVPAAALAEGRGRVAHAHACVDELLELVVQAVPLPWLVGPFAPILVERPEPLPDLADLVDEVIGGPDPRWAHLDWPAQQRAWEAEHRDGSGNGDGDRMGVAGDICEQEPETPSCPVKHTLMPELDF
Target sequence (Q8WTS1 whole entry, looked up): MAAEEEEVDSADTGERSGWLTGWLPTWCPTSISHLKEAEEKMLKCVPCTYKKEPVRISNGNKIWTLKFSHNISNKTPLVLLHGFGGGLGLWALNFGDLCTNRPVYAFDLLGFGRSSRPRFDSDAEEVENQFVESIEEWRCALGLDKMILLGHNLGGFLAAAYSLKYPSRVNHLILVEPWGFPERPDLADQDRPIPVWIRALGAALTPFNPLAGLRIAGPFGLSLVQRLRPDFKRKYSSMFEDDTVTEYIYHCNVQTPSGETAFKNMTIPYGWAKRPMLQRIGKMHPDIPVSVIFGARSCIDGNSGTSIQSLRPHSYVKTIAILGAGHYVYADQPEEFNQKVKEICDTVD
MC4R barr conf: human MC4R beta-arrestin agonism confirmation; shares compounds with MC4R barr agon; U2OS MC4R beta-arrestin recruitment, luminescence; scaled DMSO 0%, Melanotan II 100%; activation, % at 8.9 µM; hit rate 31% among 2,400; AID 602192;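 active means mean activation across replicates above the hit cutoff set in the earlier primary screen, cut at about 8% in these data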
MOR DOR agonist: OPRM1-OPRD1 heterodimer agonism counter-screen | activation, % at 9.2 µM | shares compounds with MC4R barr agon | U2OS PathHunter beta-arrestin, beta-gal luminescence; percent of deltorphin B response, DMSO zero | hit rate 5.8% among 2,400 | AID 602194;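 active means mean activation across replicates exceeds the hit threshold derived in the earlier primary screen, cut at about 18% in these data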;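 further: 100% = deltorphin B at 0.9 µM final and 0% = DMSO alone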
Numbers without * were called inactive; i = inactive; nt = no result shown. In the library only some 3% were active in any assay of this set; here they are far more common.

SMILES	MC4R barr agon	MC4R antag cAMP	Beta2AR agonist	PfGluPho inh	ABHD5 PLIN5 PPI	MC4R barr conf	MOR DOR agonist
Cc1nn(-c2ccccc2)nc1C(=O)Nc1ccc2[nH]ncc2c1	23.0*	7.3	-2.4	14.3	-3.5	13.1*	4.6
COc1ccc(-c2cc(C#N)nc(Cl)n2)cc1	-3.8	-26.4	27.6	0.1	20.4	nt	nt
CN(C)CCCN(C(=O)c1cc2cc([N+](=O)[O-])ccc2s1)c1nc2cc3c(cc2s1)OCCO3	35.3*	-5.1	34.7	26.1	10.0	24.8*	17.5
Cc1nnn(-c2nonc2N)c1C(=O)N/N=C/c1ccccc1O	10.2*	7.3	-5.2	-18.0	1.5	0.8	3.8
CC1CCCCC1NC(=O)NC(=O)COC(=O)c1ccc(OC(F)F)cc1 (configuration not stated)	10.2*	-0.5	-6.0	10.7	-3.1	3.2	8.7
O=C(CSc1c(Cl)cccc1Cl)NC1CCCc2ccccc21 (configuration not stated)	31.1*	3.2	-0.3	21.1	-4.8	-2.8	3.9
C=CCNC(=O)NC(=O)CSc1nc2cc([N+](=O)[O-])ccc2n1-c1cccc(C(F)(F)F)c1	10.5*	6.6	-6.0	14.1	-6.3	3.2	5.6
Cc1cccc(N2CCN(C3=NC(=O)/C(=C\c4cn[nH]c4-c4ccccc4)S3)CC2)c1	16.4*	8.6	4.3	12.2	4.8	5.7	5.7
CC(=O)C1=C(O)C(=O)N(CCCn2ccnc2)C1c1ccc(C)cc1 (configuration not stated)	0.2	3.0	1.9	4.5	-7.2	nt	nt
Cc1cc(SCc2cc(=O)[nH]c3ccccc23)nc2ccccc12	11.7*	-2.7	-6.4	32.5	4.2	2.9	4.9
CCN(CC)S(=O)(=O)c1cccc(C(=O)NNC(=O)c2ccc3[nH]c(=O)c(=O)[nH]c3c2)c1	-2.9	-1.7	6.9	10.3	-5.7	nt	nt
O=C(Nc1cc(S(=O)(=O)N2CCCCC2)ccc1O)c1ccccc1NS(=O)(=O)c1ccc(F)cc1	-1.8	2.0	8.2	6.3	-3.6	nt	nt
O=C(NC(=S)Nc1ccc(N2CCOCC2)cc1)c1ccc(Cl)cc1	13.9*	2.0	-4.8	9.1	0.1	1.7	1.8
CCN1/C(=C/c2ccc3cc(C)cc(C)c3[n+]2CC)Sc2cc(C)ccc21	45.0*	-14.0	i	43.2	7.9	87.1*	13.9
C=CCn1c(SCc2c(C)noc2C)nc2sc(C)c(C)c2c1=O	1.9	0.5	-3.1	-1.4	-8.2	nt	nt
CC1=CC2=NC(=O)/C(=C\c3cccn3CCOc3ccc(C)c(C)c3)C(=N)N2O1	13.7*	-1.9	-6.5	-1.1	8.8	-2.6	5.2
Cc1ccc(C(=O)c2c[nH]c(C(=O)NCc3cccnc3)c2)cc1	-1.7	1.1	0.8	-1.6	-5.0	nt	nt
COc1ccc(-c2ccc(-c3noc(-c4cccs4)n3)c(OC)n2)cc1	17.0*	-0.8	-12.1	0.6	-0.5	5.4	0.8
O=C(COc1ccccc1)Nc1ccc(OC(F)(F)C(F)F)c(NC(=O)COc2ccccc2)c1	17.2*	-0.3	-1.7	-0.3	-2.3	9.9*	11.7
CN1CCC(=O)N(CCOc2ccccc2)CC1	-1.2	3.9	5.7	-1.3	3.8	nt	nt
COc1ccc(-c2oc3ccc(-c4ccc5c(c4)OCO5)cc3c2C#CC2(O)CCCCC2)cc1	14.6*	8.4	8.1	13.0	-6.9	16.8*	4.0
CC(=O)Nc1cc(-c2ccc(C(=O)NC3CC3)cc2)cn2c(-c3cccc(C(F)(F)F)c3)cnc12	11.1*	22.3	nt	nt	12.9	20.4*	3.3
CCc1ccc(OC2(C)CCN(Cc3ccc(SC)cc3)C2)cc1 (configuration not stated)	1.5	1.0	nt	nt	-5.9	nt	nt
CCNc1ccc(C(=O)OCC(=O)NCc2ccccc2Cl)cc1[N+](=O)[O-]	16.0*	-0.1	-5.8	-8.4	3.3	7.0	3.1
CC(C)(C)n1ncc2c(=O)n(CC(=O)N3CCCC3)cnc21	-0.1	5.8	-8.0	9.3	1.9	nt	nt
SMILES	MC4R barr agon	MC4R antag cAMP	Beta2AR agonist	PfGluPho inh	ABHD5 PLIN5 PPI	MC4R barr conf	MOR DOR agonist
Clc1ccc(-c2nnc(-c3cccc4ccccc34)o2)cc1	11.1*	-0.3	9.4	5.6	3.0	3.2	2.1
CCC(C)(C)NC(=O)C(c1ccc(C)cc1)N(Cc1ccco1)C(=O)Cn1nnc2ccccc21 (configuration not stated)	9.9*	-2.5	2.2	-2.9	-0.1	3.4	4.5
COC(=O)C[C@H]1c2ccccc2S(=O)(=O)N1c1cccc(OC)c1	-0.9	9.3	9.1	0.1	9.4	nt	nt
Cc1ccc(C(=O)NC2CCN(CC(=O)Nc3ccccc3Cl)CC2)cc1	-2.0	-4.7	-8.6	0.6	-4.4	nt	nt
COc1ccc(C(=O)Nc2nnc(Cc3ccccc3)s2)c(OC)c1	14.8*	-9.6	5.4	-10.5	-2.2	-0.8	6.6
O=C(NC1CCCC1)c1ccc2nc(-c3ccco3)c(-c3ccco3)nc2c1	-1.3	-9.2	13.7	53.1	17.8	nt	nt
C=CCn1c(SCC(=O)Nc2ccc(C(=O)OC(C)C)cc2)nnc1-c1cccs1	23.2*	16.5	-1.7	14.5	-3.0	1.2	1.9
CC1(OC(=O)C2CCCC2)C(=O)C=C2C=C(c3ccsc3)N(c3ccccc3)C=C2C1=O (configuration not stated)	-0.4	9.3	13.2	54.4	-8.4	nt	nt
Cc1ccc(Oc2ccc(OCC(=O)NC(CC(C)C)C(=O)O)cc2)cc1 (configuration not stated)	0.4	2.1	2.3	-0.3	1.1	nt	nt
Cc1ccc(Nc2nc3ccccc3n3cnnc23)cc1Cl	1.9	-6.8	-13.4	-1.0	10.6	nt	nt
O=S(=O)(NC(CO)Cc1ccccc1)c1cc(Cl)ccc1F (configuration not stated)	0.5	-1.6	-3.4	6.0	5.4	nt	nt
O=C(O)c1ccccc1C(=O)OC1CCCC2CCCC21 (configuration not stated)	0.5	3.3	3.9	-28.8	2.0	nt	nt
COc1cc(-c2cc(NC=O)c3ncc(-c4ccccc4)n3c2)cc(OC)c1OC	12.9*	-25.4	nt	nt	-4.2	25.2*	2.2
Cc1nn(-c2ccccc2)c(Cl)c1/C=N/Nc1nc2ccccc2[nH]1	11.6*	-1.0	-3.3	17.4	-6.2	3.0	10.2
Cc1cccc(CN2CCN(C3CN(C4CCCCC4)S(=O)(=O)C3)CC2)c1 (configuration not stated)	nt	nt	nt	nt	9.8	nt	nt
O=[N+]([O-])c1ccc(Cl)cc1Sc1nc2ccccc2o1	-0.4	1.1	-27.7	-1.3	4.0	nt	nt
Cc1ccc(N2CCN(C3=NC(=O)/C(=C\c4cn[nH]c4-c4ccccc4)S3)CC2)cc1	18.1*	7.6	11.6	-4.9	-2.3	4.4	2.9
Cc1cccc(C(=O)Nc2cccc(C(=O)N/N=C/c3ccncc3)c2)c1	0.2	6.2	1.7	-2.5	2.4	nt	nt
Cc1ccccc1Oc1ccc2c(c1)[C@@H]1C[C@H](N(C)C(=O)c3cccnc3)[C@H]([C@H](C)O)C(=O)N1CC2	1.9	2.5	nt	18.3	3.1	nt	nt
O=C(COC(=O)C1CCN(c2ccc(C(F)(F)F)cn2)CC1)Nc1cccc(F)c1	12.6*	8.2	5.3	18.6	-12.6	-1.8	5.9
